Measurements published in ChEMBL document CHEMBL1140235, “Novel 4-(4-aryl)cyclohexyl-1-(2-pyridyl)piperazines as Delta(8)-Delta(7) sterol isomerase (emopamil binding protein) selective ligands with antiproliferative activity” (J Med Chem, 2008).

Columns and labels:
PC-3 [1] = assay: Cytotoxicity against human PC3 cells assessed as LDH release at 100 uM after 24 hrs relative to untreated control; format: functional
Outline: (§1)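 PC-3 cells exposed to test compound for 24 h at 37 °C, 5% CO2. LDH release into the medium was measured fluorimetrically (ex 560/em 590 nm) after 10 min with substrate mix at room temperature, then stop solution. Total LDH taken from lysed untreated wells. % cytotoxicity = 100 × (treated medium LDH − background)/(total LDH − background).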

[2] = target: T1, 3-beta-hydroxysteroid-Delta(8),Delta(7)-isomerase (Cavia porcellus, UniProt Q60490); assay: Displacement of [3H](-)-(S)-emopamil from EBP in guinea pig liver membrane; format: cell membranes
T1 sequence (Q60490 whole entry): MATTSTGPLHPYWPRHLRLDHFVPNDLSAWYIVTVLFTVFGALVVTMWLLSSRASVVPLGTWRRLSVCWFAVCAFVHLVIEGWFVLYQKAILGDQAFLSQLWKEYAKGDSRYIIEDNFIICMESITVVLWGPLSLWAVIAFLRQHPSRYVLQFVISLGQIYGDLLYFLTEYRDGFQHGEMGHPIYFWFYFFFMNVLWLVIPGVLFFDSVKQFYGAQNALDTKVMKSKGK
Outline: (§2)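 Radioligand displacement run by previously published methods, EBP per Moebius and σ1/σ2 per Matsumoto. Tissues from male Dunkin guinea pigs and Wistar Hannover rats (250–300 g). IC50 from six to nine drug concentrations in two or three experiments, samples in duplicate.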

PC-3 [3] = assay: Antiproliferative activity against human PC3 cells expressing EBP at 100 uM after 48 hrs by MTT assay; format: functional; conditions: PC-3, 48 h
Outline: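 PC-3 human prostate cancer cells grown in RPMI 1640 with 10% FBS, 2 mM glutamine and penicillin/streptomycin at 37 °C under 5% CO₂. Seeded at 10 000 cells/well, then dosed the next day with solvent (ethanol, DMSO) controls. Incubated 48 h. MTT 0.5 mg/mL added for 3 h at 37 °C, formazan dissolved in DMSO, absorbance read at 570 and 630 nm. Percent inhibition at 100 µM, n ≥ 2 separate experiments.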

[4] = Displacement of [3H]-DTG from sigma 2-type opioid receptor in rat liver membrane in presence of (+)-pentazocine; format: cell membranes; outline: as §2
[5] = target: T2, 5-hydroxytryptamine receptor 1A (Rattus norvegicus, UniProt P19327); assay: Displacement of [3H]8OH-DPAT from 5HT1A receptor in rat hippocampal membrane; format: cell membranes, Hippocampus
T2 sequence (P19327 whole entry): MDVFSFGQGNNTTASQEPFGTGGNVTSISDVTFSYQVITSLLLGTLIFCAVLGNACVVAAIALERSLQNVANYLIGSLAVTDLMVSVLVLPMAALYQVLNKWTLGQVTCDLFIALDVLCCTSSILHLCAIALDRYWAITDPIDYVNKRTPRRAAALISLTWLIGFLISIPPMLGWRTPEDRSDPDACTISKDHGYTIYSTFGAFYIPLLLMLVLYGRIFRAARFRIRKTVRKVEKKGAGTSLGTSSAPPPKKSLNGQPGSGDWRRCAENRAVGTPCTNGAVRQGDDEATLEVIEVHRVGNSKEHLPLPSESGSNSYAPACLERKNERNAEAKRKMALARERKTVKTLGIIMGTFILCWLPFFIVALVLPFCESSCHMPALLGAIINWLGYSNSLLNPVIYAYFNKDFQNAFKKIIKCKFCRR

[6] = target: T3, Adrenergic receptor alpha-1 (Rattus norvegicus, UniProt P15823+P23944+P43140); assay: Displacement of [3H]prazosin from adrenergic alpha1 receptor in rat cortical membrane; format: cell membranes
T3 sequence (P15823 whole entry): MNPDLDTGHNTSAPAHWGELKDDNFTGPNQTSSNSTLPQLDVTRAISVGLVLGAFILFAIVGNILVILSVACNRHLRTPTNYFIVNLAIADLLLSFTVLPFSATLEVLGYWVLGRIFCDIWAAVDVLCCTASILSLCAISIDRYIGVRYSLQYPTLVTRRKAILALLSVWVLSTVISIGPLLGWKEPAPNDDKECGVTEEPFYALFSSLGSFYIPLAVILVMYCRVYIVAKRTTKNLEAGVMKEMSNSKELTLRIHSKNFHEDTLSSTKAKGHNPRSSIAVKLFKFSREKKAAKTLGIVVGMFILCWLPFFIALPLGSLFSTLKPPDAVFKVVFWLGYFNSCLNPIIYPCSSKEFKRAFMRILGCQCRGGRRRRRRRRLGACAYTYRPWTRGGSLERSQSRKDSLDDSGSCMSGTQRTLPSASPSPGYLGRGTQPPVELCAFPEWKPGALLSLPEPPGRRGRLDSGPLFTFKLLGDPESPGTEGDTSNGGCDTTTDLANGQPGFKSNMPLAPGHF
T3 sequence (P23944 whole entry): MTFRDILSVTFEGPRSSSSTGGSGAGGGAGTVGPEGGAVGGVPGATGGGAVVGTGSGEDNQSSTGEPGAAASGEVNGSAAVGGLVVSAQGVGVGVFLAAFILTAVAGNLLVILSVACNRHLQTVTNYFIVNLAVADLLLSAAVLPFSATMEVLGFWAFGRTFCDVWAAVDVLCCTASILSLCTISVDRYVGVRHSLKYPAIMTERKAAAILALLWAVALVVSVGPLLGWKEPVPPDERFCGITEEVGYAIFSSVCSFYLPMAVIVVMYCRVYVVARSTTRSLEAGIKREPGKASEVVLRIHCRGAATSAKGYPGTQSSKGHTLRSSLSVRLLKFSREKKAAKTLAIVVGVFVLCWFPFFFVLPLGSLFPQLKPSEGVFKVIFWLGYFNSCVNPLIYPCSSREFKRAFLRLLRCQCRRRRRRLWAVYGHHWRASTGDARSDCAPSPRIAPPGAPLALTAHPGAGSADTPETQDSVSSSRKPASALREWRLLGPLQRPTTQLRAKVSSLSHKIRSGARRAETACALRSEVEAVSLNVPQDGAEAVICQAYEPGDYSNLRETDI
T3 sequence (P43140 whole entry): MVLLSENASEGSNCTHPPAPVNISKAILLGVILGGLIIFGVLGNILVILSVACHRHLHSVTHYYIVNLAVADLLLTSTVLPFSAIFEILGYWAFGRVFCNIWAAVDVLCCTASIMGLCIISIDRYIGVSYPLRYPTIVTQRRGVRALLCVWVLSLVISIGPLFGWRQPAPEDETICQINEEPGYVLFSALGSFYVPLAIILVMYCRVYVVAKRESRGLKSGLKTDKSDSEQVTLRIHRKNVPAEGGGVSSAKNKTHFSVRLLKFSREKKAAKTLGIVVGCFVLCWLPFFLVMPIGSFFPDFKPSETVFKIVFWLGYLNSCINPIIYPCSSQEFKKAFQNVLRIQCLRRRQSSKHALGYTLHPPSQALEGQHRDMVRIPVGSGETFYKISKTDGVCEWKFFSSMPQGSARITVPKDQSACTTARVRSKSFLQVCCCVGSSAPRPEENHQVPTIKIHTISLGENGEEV

[7] = target: Sigma non-opioid intracellular receptor 1 (Cavia porcellus, UniProt Q60492); assay: Displacement of [3H](+)-pentazocine from sigma 1 receptor in guinea pig brain membrane without cerebellum; format: cell membranes; outline: as §2
D(2) dopamine receptor = D(2) dopamine receptor (Rattus norvegicus, UniProt P61169); assay: Displacement of [3H]spiroperidol from dopamine D2 receptor in rat striatal membrane; format: cell membranes, Striatum
Cavia porcellus = organism: Cavia porcellus; assay: Selectivity ratio of Ki for sigma 1 receptor in guinea pig brain membrane without cerebellum to Ki for EBP in guinea pig liver membrane; format: cell membranes
PC-3 [8] = assay: Antiproliferative activity against human PC3 cells expressing EBP after 48 hrs by MTT assay; format: functional, cell-based
Outline: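 MTT read-out at 48 h in PC-3 cells grown in RPMI 1640 with 10% FBS, 2 mM glutamine, penicillin/streptomycin, 37 °C, 5% CO2. 10 000 cells/well seeded day 1, drugs added day 2 over 1–100 µM (150 or 300 µM for some references). Solvent controls included. MTT 0.5 mg/mL for 3 h, formazan dissolved in DMSO, absorbance at 570 and 630 nm.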

[9] = Selectivity ratio of Ki for sigma 2 receptor in rat liver membrane to Ki for EBP in guinea pig liver membrane; format: cell membranes
PC-3 [10] = assay: Cytotoxicity against human PC3 cells assessed as LDH release after 24 hrs; format: functional, cell-based; conditions: PC-3, 24 h; outline: as §1

Sequence of Sigma non-opioid intracellular receptor 1 (Q60492 whole entry): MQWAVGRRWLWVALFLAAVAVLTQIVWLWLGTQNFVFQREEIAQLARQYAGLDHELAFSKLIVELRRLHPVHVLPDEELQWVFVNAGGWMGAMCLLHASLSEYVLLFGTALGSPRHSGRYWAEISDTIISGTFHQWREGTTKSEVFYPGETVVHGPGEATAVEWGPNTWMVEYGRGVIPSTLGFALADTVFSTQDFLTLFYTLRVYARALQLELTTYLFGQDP
Sequence of D(2) dopamine receptor (P61169 whole entry): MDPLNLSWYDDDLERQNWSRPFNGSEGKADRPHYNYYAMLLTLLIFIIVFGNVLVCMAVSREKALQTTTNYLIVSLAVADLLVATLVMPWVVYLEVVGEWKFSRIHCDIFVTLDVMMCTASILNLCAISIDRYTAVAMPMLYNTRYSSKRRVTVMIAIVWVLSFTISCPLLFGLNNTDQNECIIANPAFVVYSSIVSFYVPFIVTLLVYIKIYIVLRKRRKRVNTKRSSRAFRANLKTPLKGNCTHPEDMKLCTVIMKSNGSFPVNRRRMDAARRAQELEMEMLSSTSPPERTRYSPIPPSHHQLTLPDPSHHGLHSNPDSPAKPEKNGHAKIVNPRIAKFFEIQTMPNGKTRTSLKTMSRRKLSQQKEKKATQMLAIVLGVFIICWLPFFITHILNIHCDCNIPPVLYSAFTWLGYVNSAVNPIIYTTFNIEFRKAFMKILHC

| Structure (SMILES) | Activity (PC-3 [1]) [%] | Ki [2] [nM] | inhibition at 100 µM (PC-3 [3]) [%] | Ki [4] [nM] | Ki [5] [nM] | Ki [6] [nM] | Ki [7] [nM] | Ki (D(2) dopamine receptor) [nM] | Ratio Ki (Cavia porcellus) | EC50 (PC-3 [8]) [nM] | Ratio Ki [9] | EC50 (PC-3 [10]) [nM] |
| --- | --- | --- | --- | --- | --- | --- | --- | --- | --- | --- | --- | --- |
| Cc1ccccc1NC(=N)Nc1ccccc1C | <10 | 7660 | 27 | 31.1 |  |  |  |  |  |  |  |  |
| COc1ccc([C@H]2CC[C@@H](N3CCN(c4ccccn4)CC3)CC2)cc1 | <10 | 32.8 |  | 63.8 | 94 | 786 | 194 | 787 | 4 |  |  |  |
| COc1ccccc1[C@H]1CC[C@@H](N2CCN(c3ccccn3)CC2)CC1 | <10 | 8.15 |  | 242 | 480 | 712 | 369 | 2120 | 45 | 19300 | 30 |  |
| c1ccc(CCN2CCCCC2)cc1 | <10 | 595 | 30 | 194 |  |  | 309 |  | 0.5 |  | 0.3 |  |
| COc1cccc2c1CCCC2CCCN1CCN(C2CCCCC2)CC1 (stereo not drawn) |  | 8.38 |  | 0.34 |  |  |  |  |  | 37700 |  | 64200 |
